Experimental data: paper PMC8251533 (Clinical Pharmacology in Drug Development, 2021)

Experiments:
[1] = Semaglutide plasma pharmacokinetics after a single dose of oral semaglutide; format: in vivo, human
How it was run: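 Same crossover, dosing and fasting. Plasma was drawn predose and 0.5–24 h and analysed by LC-MS/MS (LLOQ 0.73 nmol/L). Trapezoidal AUC0-24h was used; log-transformed mixed models (volume, period fixed; subject random) allowed left-censoring. For correlation, log PK was modelled against log time to complete tablet erosion, assessed by gamma scintigraphy of ¹¹¹In-labelled tablets. 2^β gave the fold change per doubling. All-below-LLOQ profiles were imputed from 0.5×LLOQ.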

[2] = SNAC plasma pharmacokinetics after a single dose of oral semaglutide; format: in vivo, human; conditions: for Median tmax,SNAC: plasma, LC-MS/MS
How it was run: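 Two-period randomized crossover in 26 fasting healthy men. Each received one 10 mg tablet (coformulated with 300 mg absorption enhancer), upright, between 8 and 11 am, with 50 or 240 mL water. Fasting continued ≥4 h, with 200 mL water at 2 h. Plasma was drawn predose and 10 min–6 h and assayed by protein precipitation LC-MS/MS. Trapezoidal AUC0-6h used actual times. AUC and Cmax were log-transformed; mixed model had volume and period fixed, subject random.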

[3] = linear mixed model, log-transformed
[4] = single oral semaglutide tablet with 300 mg SNAC, fasting healthy men

| 2^β, estimated fold change in AUC0-24h,semaglutide if time to CTE is doubled [1, 3] | 2^β, estimated fold change in Cmax,semaglutide if time to CTE is doubled [1, 3] | 2^β, estimated fold change in tmax,semaglutide if time to CTE is doubled [1, 3] | AUC0-24h,semaglutide, higher with 50 versus 240 mL water ([1]; single 10 mg oral semaglutide) | Cmax,semaglutide, higher with 50 versus 240 mL water ([1]; single 10 mg oral semaglutide) | Median tmax,SNAC ([2]; 50 mL water) | Median tmax,SNAC ([2]; 240 mL water) | AUC0-6h,SNAC, lower with 50 versus 240 mL water [2, 4] | Cmax,SNAC, lower with 50 versus 240 mL water [2, 4] | SMILES |
| --- | --- | --- | --- | --- | --- | --- | --- | --- | --- |
| approximately 2 | approximately 2 | ~1.5 | approximately 70% | approximately 70% |  |  |  |  | CC[C@H](C)[C@H](NC(=O)[C@H](Cc1ccccc1)NC(=O)[C@H](CCC(=O)O)NC(=O)[C@H](CCCCNC(=O)COCCOCCNC(=O)COCCOCCNC(=O)CC[C@H](NC(=O)CCCCCCCCCCCCCCCCC(=O)O)C(=O)O)NC(=O)[C@H](C)NC(=O)[C@H](C)NC(=O)[C@H](CCC(N)=O)NC(=O)CNC(=O)[C@H](CCC(=O)O)NC(=O)[C@H](CC(C)C)NC(=O)[C@H](Cc1ccc(O)cc1)NC(=O)[C@H](CO)NC(=O)[C@H](CO)NC(=O)[C@@H](NC(=O)[C@H](CC(=O)O)NC(=O)[C@H](CO)NC(=O)[C@@H](NC(=O)[C@H](Cc1ccccc1)NC(=O)[C@@H](NC(=O)CNC(=O)[C@H](CCC(=O)O)NC(=O)C(C)(C)NC(=O)[C@@H](N)Cc1cnc[nH]1)[C@@H](C)O)[C@@H](C)O)C(C)C)C(=O)N[C@@H](C)C(=O)N[C@@H](Cc1c[nH]c2ccccc12)C(=O)N[C@@H](CC(C)C)C(=O)N[C@H](C(=O)N[C@@H](CCCNC(=N)N)C(=O)NCC(=O)N[C@@H](CCCNC(=N)N)C(=O)NCC(=O)O)C(C)C [semaglutide] |
|  |  |  |  |  | 18 min | 18 min | 19% | 38% | O=C([O-])CCCCCCCNC(=O)c1ccccc1O.[Na+] [SNAC, sodium N‐(8‐[2‐hydroxybenzoyl]amino) caprylate] |
